From ChEMBL document CHEMBL1138251, “Synthesis and evaluation of antiparasitic activities of new 4-[5-(4-phenoxyphenyl)-2H-pyrazol-3-yl]morpholine derivatives” (J Med Chem, 2007)

Tests used:
[1] = system: Leishmania donovani; assay: Antiparasitic activity against Leishmania donovani MHOM-ET-67/L82 in amastigotes stage; format: functional, organism-based
Outline: (§1)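 Microplate assay at pH 7.4. Organisms: L. donovani MHOM-ET-67/L82, T. b. rhodesiense STIB900, T. cruzi Tulahuen C4. Cytotoxicity used rat skeletal myoblast L-6 cells. Compounds were tested in duplicate at […], and actives were retested in duplicate down to 3.5 nM. IC50 was taken from sigmoidal inhibition curves. Reference standards: miltefosine (L. donovani), melarsoprol (T. b. rhodesiense), benznidazole (T. cruzi), podophyllotoxin (L-6).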

[2] = system: Trypanosoma brucei rhodesiense; assay: Antiparasitic activity against Trypanosoma brucei rhodesiense STIB900 in blood; format: functional, organism-based; outline: as §1
[3] = system: L6; assay: Cytotoxicity against rat L6 cells; format: cell-based
[4] = system: Trypanosoma cruzi; assay: Antiparasitic activity against Trypanosoma cruzi Tulahuen C4 in amastigotes stage
[5] = system: Plasmodium falciparum; assay: Antiparasitic activity against chloroquine, pyrimethamine-resistant Plasmodium falciparum K1 erythrocyte stage
[6] = system: Trypanosoma brucei rhodesiense; assay: Antiparasitic activity against Trypanosoma brucei rhodesiense STIB900 in procyclic stage; format: functional, organism-based

CCc1ccc(C(=O)CC(=O)C2CCOCC2)cc1 gave an IC50 [1] of 9.8 µM, an IC50 [2] of 20.9 µM and an IC50 [3] of 202 µM. For the same molecule, the IC50 [4] was 54.9 µM, the IC50 [5] was > 19 µM and the IC50 [6] was 3.4 µM.
In the case of O=C(CC(=O)c1ccc(Oc2ccccc2)cc1)CN1CCOCC1, the IC50 [1] is reported as 5.2 µM, the IC50 [2] is reported as 18.9 µM and the IC50 [3] is reported as 112 µM. The IC50 [4] was 20.6 µM, the IC50 [5] was > 15 µM and the IC50 [6] was 1 µM.
Nc1ccc(Oc2ccc(-c3cc(N4CCOCC4)[nH]n3)cc2)cc1 was tested, and the IC50 [1] was 20.3 µM, the IC50 [2] was 17.7 µM and the IC50 [3] was > 267 µM. For the same molecule, the IC50 [4] was > 89 µM, the IC50 [5] was > 14 µM and the IC50 [6] was > 267 µM.
With Nc1ccc(-n2nc(-c3ccc(Oc4ccccc4)cc3)cc2N2CCOCC2)cc1 the IC50 [1] was 10.5 µM, the IC50 [2] was 10.3 µM and the IC50 [3] was 61.6 µM. For the same molecule, the IC50 [4] was 22 µM, the IC50 [5] was 6.5 µM and the IC50 [6] was 61.7 µM.
c1ccc(Oc2ccc(-c3cc(N4CCNCC4)[nH]n3)cc2)cc1 gave an IC50 [1] of 25.8 µM, an IC50 [2] of 1.1 µM and an IC50 [3] of 18 µM. For the same molecule, the IC50 [4] was 9.5 µM, the IC50 [5] was 6.6 µM and the IC50 [6] was 4.7 µM.
Work on CCc1ccc(-c2cc(C3CCOCC3)[nH]n2)cc1 yielded an IC50 [1] of 15.1 µM, an IC50 [2] of 28.6 µM and an IC50 [3] of 165 µM. The IC50 [4] was 114 µM, the IC50 [5] was > 19 µM and the IC50 [6] was 7.8 µM.
For c1ccc(Oc2ccc(-c3cc(C4CCOCC4)[nH]n3)cc2)cc1, the IC50 [1] was 6.4 µM, the IC50 [2] was 3.2 µM and the IC50 [3] was 89.6 µM. For the same molecule, the IC50 [4] was 59 µM, the IC50 [5] was > 15 µM and the IC50 [6] was 43 µM.
O=[N+]([O-])c1ccc(Oc2ccc(-c3cc(N4CCOCC4)[nH]n3)cc2)cc1 was tested, and the IC50 [1] was 22.3 µM, the IC50 [2] was 4.4 µM and the IC50 [3] was > 245 µM. For the same molecule, the IC50 [4] was > 81 µM, the IC50 [5] was > 13 µM and the IC50 [6] was 93.4 µM.
CSC(=CC(=O)c1ccc([N+](=O)[O-])cc1)SC was tested, and the IC50 [1] was 20.2 µM, the IC50 [2] was 224 µM and the IC50 [3] was 40.5 µM. The IC50 [4] was 54.6 µM, the IC50 [5] was > 18 µM and the IC50 [6] was > 334 µM.
CSC(=CC(=O)c1ccc(Oc2ccccc2)cc1)SC was tested, and the IC50 [1] was 9.7 µM, the IC50 [2] was 51.4 µM and the IC50 [3] was 34.5 µM. For the same molecule, the IC50 [4] was 24.4 µM, the IC50 [5] was > 15 µM and the IC50 [6] was 16.6 µM.
c1ccc(Oc2ccc(-c3cc(N4CCOCC4)[nH]n3)cc2)cc1 was tested, and the IC50 [1] was 8 µM, the IC50 [2] was 1 µM and the IC50 [3] was 61.6 µM. For the same molecule, the IC50 [4] was 52 µM, the IC50 [5] was > 15 µM and the IC50 [6] was 40.7 µM.
For c1ccc(Oc2ccc(-c3cc(N4CCOCC4)on3)cc2)cc1, the IC50 [1] was 12.7 µM, the IC50 [2] was 5.9 µM and the IC50 [3] was 172 µM. It also gave an IC50 [4] of 46.5 µM, an IC50 [5] of 10.5 µM and an IC50 [6] of 75.2 µM.
With O=[N+]([O-])c1ccc(-n2nc(-c3ccc(Oc4ccccc4)cc3)cc2N2CCOCC2)cc1 the IC50 [1] was 4.8 µM, the IC50 [2] was 28.8 µM and the IC50 [3] was > 203 µM. For the same molecule, the IC50 [4] was > 67 µM, the IC50 [5] was 3.7 µM and the IC50 [6] was > 203 µM.
CC(C)(C)OC(=O)N1CCN(c2cc(-c3ccc(Oc4ccccc4)cc3)n[nH]2)CC1 gave an IC50 [1] of 2.3 µM, an IC50 [2] of 2.9 µM and an IC50 [3] of 30 µM. It also gave an IC50 [4] of 12.8 µM, an IC50 [5] of 8.1 µM and an IC50 [6] of 17.6 µM.
c1ccc(Oc2ccc(-c3cc(CN4CCOCC4)[nH]n3)cc2)cc1 was tested, and the IC50 [1] was 15.6 µM, the IC50 [2] was 4.1 µM and the IC50 [3] was 150 µM. The IC50 [4] was 45.3 µM, the IC50 [5] was > 14 µM and the IC50 [6] was 54.9 µM.
In the case of O=C(CC(=O)C1CCOCC1)c1ccc(Oc2ccccc2)cc1, the IC50 [1] is reported as 4.6 µM, the IC50 [2] is reported as 25.8 µM and the IC50 [3] is reported as 231 µM. The IC50 [4] was 54.6 µM, the IC50 [5] was > 15 µM and the IC50 [6] was 1.8 µM.
In the case of CSC(=CC(=O)c1ccc(Oc2ccc([N+](=O)[O-])cc2)cc1)SC, the IC50 [1] is reported as 5.7 µM, the IC50 [2] is reported as 45.9 µM and the IC50 [3] is reported as 156 µM. For the same molecule, the IC50 [4] was > 83 µM, the IC50 [5] was > 13 µM and the IC50 [6] was > 249 µM.
In the case of O=C(Cn1ccnc1[N+](=O)[O-])NCc1ccccc1 [BENZNIDAZOLE], the IC50 [4] is reported as 2.13 µM.
Nc1nc(N)nc(Nc2ccc([As]3SCC(CO)S3)cc2)n1 (stereo unspecified) [MELARSOPROL] showed an IC50 [2] of 0.01 µM and an IC50 [6] of 0.13 µM.
Work on CCCCCCCCCCCCCCCCOP(=O)([O-])OCC[N+](C)(C)C [MILTEFOSINE] yielded an IC50 [1] of 0.26 µM.
